Assay results: ChEMBL document CHEMBL3044558, “Structure-activity relationship development of dihaloaryl triazole compounds as insecticides and acaricides. 1. Phenyl thiophen-2-yl triazoles” (2007)
Converted amounts (≈) assume the structure as drawn. The source made the active and inactive calls. No cut-off for these calls is given here.

Key:
Bemisia tabaci [1] = test: Insecticidal activity against Bemisia tabaci (sweet potato whitefly) second-instar larvae infested five weeks old cotton plants followed by compound 250 ppm compound spraying after insect oviposit assessed as insect mortality measured 13 days post compound treatment under green house conditions; format: functional
Heliothis virescens [2] = test: Insecticidal activity against Heliothis virescens (tobacco budworm) second-instar larvae infested on 400 ppm compound pre-treated cotton cotyledon disk assessed as insect mortality measured 5 days post compound treatment under green house conditions; format: functional
Trichoplusia ni [3] = system: Trichoplusia ni
Spodoptera exigua [4] = system: Spodoptera exigua
Tetranychus urticae [5] = system: Tetranychus urticae
Aphis gossypii [6] = system: Aphis gossypii
Trichoplusia ni [7] = test: Insecticidal activity against Trichoplusia ni (cabbage looper) second-instar larvae infested on compound pre-treated cabbage leaf disk assessed as insect mortality measured 5 days post compound treatment under green house conditions; format: functional; conditions: for LC50: Trichoplusia ni, foliar
How it was run: (§1)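 Leaf disks treated, air-dried and placed singly in cups. Cotton cotyledon disks each get one second-instar tobacco budworm larva; cabbage leaf disks each get one second-instar cabbage looper larva. Cups are capped and held in a growth chamber at 25 °C, 50-55% RH, 14 h light/10 h dark for 5 days.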

Spodoptera exigua [8] = test: Insecticidal activity against Spodoptera exigua second-instar larvae feeded on compound treated lepidopteran diet assessed as insect mortality measured 5 days post compound treatment under green house conditions; format: functional; conditions: for LC50: Spodoptera exigua, 120 h
Heliothis virescens [9] = test: Insecticidal activity against Heliothis virescens (tobacco budworm) second-instar larvae infested on compound pre-treated cotton cotyledon disk assessed as insect mortality measured 5 days post compound treatment under green house conditions; format: functional; conditions: Heliothis virescens; how it was run: as §1
Heliothis virescens [10] = system: Heliothis virescens
Trichoplusia ni [11] = test: Insecticidal activity against Trichoplusia ni (cabbage looper) second-instar larvae infested on 400 ppm compound pre-treated cabbage leaf disk assessed as insect mortality measured 5 days post compound treatment under green house conditions; format: functional; conditions: at 400 ppm
Spodoptera exigua [12] = test: Insecticidal activity against Spodoptera exigua second-instar larvae feeded on 400 ppm compound treated lepidopteran diet assessed as insect mortality measured 5 days post compound treatment under green house conditions; format: functional; conditions: at 400 ppm
Tetranychus urticae [13] = test: Insecticidal activity against female Tetranychus urticae (two-spotted spider mite) infested cotton leaf disks followed by 2.5 ppm compound spraying after oviposit assessed as insect mortality measured after 6 days post compound application under green house conditions; format: functional; conditions: foliar, 144 h
Myzus persicae = test: Insecticidal activity against Myzus persicae (green peach aphid) assessed as insect mortality at 50 ppm; format: functional
Aphis gossypii [14] = test: Insecticidal activity against Aphis gossypii (cotton aphid) infested one week old Crookneck squash plants assessed as insect mortality at 5 ppm measured after 3 days post compound application under green house conditions; format: functional; conditions: 72 h
Aphis gossypii [15] = test: Insecticidal activity against Aphis gossypii (cotton aphid) infested one week old Crookneck squash plants assessed as insect mortality at 50 ppm measured after 3 days post compound application under green house conditions; format: functional; conditions: 72 h
Bemisia tabaci [16] = system: Bemisia tabaci
Aphis gossypii [17] = test: Insecticidal activity against Aphis gossypii (cotton aphid) infested one week old Crookneck squash plants assessed as insect mortality measured after 3 days post compound application under green house conditions; format: functional; conditions: for LC50: Aphis gossypii, 72 h

| Compound | mortality (Bemisia tabaci [1]) [%] | mortality (Heliothis virescens [2]) [%] | mortality (Trichoplusia ni [3]) | mortality (Spodoptera exigua [4]) | mortality (Tetranychus urticae [5]) | mortality (Aphis gossypii [6]) | LC50 (Trichoplusia ni [7]) [µg/mL] | LC50 (Spodoptera exigua [8]) [µg/mL] | LC50 (Heliothis virescens [9]) [µg/mL] | mortality (Heliothis virescens [10]) | mortality (Trichoplusia ni [11]) [%] | mortality (Spodoptera exigua [12]) [%] | mortality at 2.5 ppm (Tetranychus urticae [13]) [%] | LC50 (Myzus persicae) [µg/mL] | mortality at 50 ppm (Aphis gossypii [15]) [%] | mortality (Bemisia tabaci [16]) | other results |
| --- | --- | --- | --- | --- | --- | --- | --- | --- | --- | --- | --- | --- | --- | --- | --- | --- | --- |
| Cc1sc(-c2nc(-c3c(F)cccc3Cl)nn2C)c(C)c1-c1ccc(O)cc1 | <50 | <50 | inactive | inactive | inactive | inactive | – | – | – | – | – | – | – | – | – | – | – |
| CC1(C)C(C=C(Cl)Cl)C1C(=O)OC(C#N)c1cccc(Oc2ccccc2)c1 (stereo not drawn) [ALPHA-CYPERMETHRIN] | – | – | – | – | – | – | 0.6 (≈ 1.44 µM) | 1.6 (≈ 3.84 µM) | 1.3 (≈ 3.12 µM) | – | – | – | – | – | – | – | – |
| Cc1ccc(-c2ccc(-c3nc(-c4c(F)cccc4Cl)nn3C)s2)cc1 | <50 | – | inactive | inactive | inactive | inactive | – | – | – | inactive | – | – | – | – | – | – | – |
| Cn1nc(-c2c(F)cccc2Cl)nc1-c1sc(-c2ccc(OC(F)(F)C(F)Br)cc2)cc1Cl (stereo not drawn) | – | 90 | – | – | – | – | < 1.6 | < 1.6 | 53.7 (≈ 92.4 µM) | – | 70 | 50 | 90 | 70 (≈ 120 µM) | 90 | inactive | mortality at 5 ppm (Aphis gossypii [14]): 54% |
| Cc1cc(C2CCC(O)CC2)sc1-c1nc(-c2c(F)cccc2Cl)nn1C (stereo not drawn) | 50 | <50 | inactive | inactive | inactive | inactive | – | – | – | – | – | – | – | – | – | – | – |
| Cn1nc(-c2c(F)cccc2Cl)nc1-c1ccc(-c2cccc(C(F)(F)F)c2)s1 | – | – | inactive | inactive | inactive | inactive | – | – | – | inactive | – | – | – | – | – | inactive | – |
| Cc1cc(-c2ccc(OC(F)(F)C(F)Br)cc2)sc1-c1nc(-c2c(F)cccc2Cl)nn1C (stereo not drawn) | – | 90 | – | – | – | – | < 1.6 | 2.17 (≈ 3.87 µM) | 3.93 (≈ 7.01 µM) | – | <50 | 70 | 90 | 62 (≈ 111 µM) | 90 | inactive | mortality at 5 ppm (Aphis gossypii [14]): 89% |
| Cn1nc(-c2c(F)cccc2Cl)nc1-c1sc(-c2ccc(O)cc2)cc1Cl | – | 60 | inactive | inactive | inactive | – | – | – | – | – | – | – | – | – | < 50 | inactive | – |
| Cn1nc(-c2c(F)cccc2F)nc1-c1ccc(-c2ccc(F)c(F)c2)s1 | – | – | inactive | inactive | inactive | inactive | – | – | – | inactive | – | – | – | – | – | inactive | – |
| Cc1ccc(-c2cc(Cl)c(-c3nc(-c4c(F)cccc4F)nn3C)s2)cc1 | – | 80 | inactive | inactive | – | inactive | – | – | – | – | – | – | 90 | – | – | inactive | – |
| Cc1cc(-c2ccc(Cl)c(F)c2)sc1-c1nc(-c2c(F)cccc2Cl)nn1C | – | 90 | – | – | – | – | 30.2 (≈ 69.2 µM) | 65 (≈ 149 µM) | 19.4 (≈ 44.5 µM) | – | 90 | 90 | 90 | 89 (≈ 204 µM) | 80 | inactive | LC90 (Trichoplusia ni [7]): 40.3 ppm; LC90 (Spodoptera exigua [8]): 323 ppm; LC90 (Aphis gossypii [17]): 933 ppm; LC50 (Aphis gossypii [17]): 0.923 µg/mL (≈ 2.12 µM) |
| Cn1nc(-c2c(F)cccc2Cl)nc1-c1sc(-c2ccc(OC(F)(F)F)cc2)cc1Cl | – | 90 | – | – | – | – | 4.02 (≈ 8.23 µM) | < 1.6 | 62 (≈ 127 µM) | – | 90 | 70 | 90 | 65 (≈ 133 µM) | 90 | inactive | LC90 (Trichoplusia ni [7]): 69.2 ppm; mortality at 5 ppm (Aphis gossypii [14]): 80% |
| Cn1nc(-c2c(F)cccc2Cl)nc1-c1ccc(-c2ccc(C(F)(F)F)cc2)s1 | – | – | inactive | inactive | – | inactive | – | – | – | inactive | – | – | 80 | – | – | inactive | – |
| Cn1nc(-c2c(F)cccc2Cl)nc1-c1cc(Br)c(-c2ccc(C(F)(F)F)cc2)s1 | – | – | inactive | inactive | inactive | inactive | – | – | – | inactive | – | – | – | – | – | inactive | – |
| Cn1nc(-c2c(F)cccc2F)nc1-c1ccc(-c2ccc(C(C)(F)F)cc2Cl)s1 | – | – | inactive | inactive | inactive | inactive | – | – | – | inactive | – | – | – | – | – | inactive | – |
| Cc1c(-c2ccc(OC(F)(F)F)cc2)csc1-c1nc(-c2c(F)cccc2Cl)nn1C | 90 | 90 | – | – | – | – | 15.8 (≈ 33.8 µM) | 21.9 (≈ 46.8 µM) | > 400 | – | 90 | 90 | 90 | 23.3 (≈ 49.8 µM) | 90 | – | LC90 (Aphis gossypii [17]): 22.2 ppm; LC50 (Aphis gossypii [17]): 0.07 µg/mL (≈ 0.15 µM) |
| Cn1nc(-c2c(F)cccc2F)nc1-c1ccc(-c2ccc(OC(F)(F)F)cc2)s1 | – | 90 | – | inactive | inactive | inactive | – | – | – | – | 90 | – | – | – | – | inactive | – |
| Cc1cc(C2=CCC(O)CC2)sc1-c1nc(-c2c(F)cccc2Cl)nn1C (stereo not drawn) | <50 | <50 | inactive | inactive | inactive | – | – | – | – | – | – | – | – | – | < 50 | – | – |
| O=[N+]([O-])/N=C1\NCCN1Cc1ccc(Cl)nc1 [IMIDACLOPRID] | – | – | – | – | – | – | – | – | – | – | – | – | – | 1.7 (≈ 6.65 µM) | – | – | LC50 (Aphis gossypii [17]): 0.05 µg/mL (≈ 0.196 µM) |
| Cc1c(-c2ccc(OC(F)(F)C(F)Cl)cc2)csc1-c1nc(-c2c(F)cccc2Cl)nn1C (stereo not drawn) | 90 | 90 | – | – | – | – | < 1.56 | 1.56 (≈ 3.02 µM) | 4.38 (≈ 8.48 µM) | – | 70 | 80 | 90 | < 5 | 80 | – | LC50 (Aphis gossypii [17]): < 5 µg/mL |
